# System: HHD-DR1 mice
# Assay: Immunization of HHD-DR1 mice, IFN-γ ELISPOT of splenocytes
# Assay type: in vivo
# Settings: HHD-DR1 mice n=4, poly(I:C), in words
# Summary of the method: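 HHD-DR1 transgenic mice (human HLA-A*02.01 and HLA-DRB1*01; n=4/group) received a CD8 neoantigen peptide with poly(I:C), combined with a CD4 neoantigen peptide, anti-CD40 or both. Adjuvants were given at 50 µg/mouse. Class I peptide was injected s.c.; class II peptide i.v., boosted 1 week later. Spleens were taken 7 days after the last dose. Splenocytes (8×10⁵/well) were peptide-stimulated (10–0.01 µM) for 24 h and read by IFN-γ ELISPOT, no-peptide background subtracted.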
sequence,measurement,value
KYVYDFGVSV,Response against KYV when antiCD40 is added to KYV plus EVT,antiCD40 did not improve responses

# Source: article PMC9066373 (Journal for Immunotherapy of Cancer, 2022)
